Compound activity (PubChem BioAssay)
Rows were chosen to be rich in hits. Some 4.6% of all compounds tested hit in one or more screens of this group.
TAAR1 antag: human TAAR1 antagonism; Q96RJ0; CHO RD-HGA16 TAAR1, Fluo-8 calcium fluorescence, antagonist; inhibition, % at 3 µM; 360,000 compounds, 1.5% hits;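 active = inhibition above a per-plate cutoff, the mean inhibition of test compounds on that plate plus 3 SD, cut at about 49% in these data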;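 note: 0% = DMSO plus EC80 beta-PEA response and 100% = DMSO alone without agonist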
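Test system – hTAAR1-expressing CHO RD-HGA16 cells, Gα16-coupled · Also added – β-PEA at EC80 concentration, post-compound challenge · Compound – 3 µM, single point · Incubation – dye loading 75 min at 37 °C, then 30 min room temperature · Measured by – Fluo-8 intracellular calcium dye fluorescence, real-time kinetic reads · Benchmarks – vehicle and agonist controls · Replicates – singlicate, one well per test compound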
GPR7 antag: blocks human GPR7 receptor signaling; P48145; GPR7-expressing cells, fluorescence antagonist assay; inhibition, % at 4.4 µM; 290,000 compounds, 1.1% hits; in the data active = inhibition above about 16%, passing the limit was not always enough;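 note: cells stimulated with the agonist NPW; 0% = agonist with vehicle and 100% = vehicle without agonist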
Target sequence (P48145 whole entry, looked up): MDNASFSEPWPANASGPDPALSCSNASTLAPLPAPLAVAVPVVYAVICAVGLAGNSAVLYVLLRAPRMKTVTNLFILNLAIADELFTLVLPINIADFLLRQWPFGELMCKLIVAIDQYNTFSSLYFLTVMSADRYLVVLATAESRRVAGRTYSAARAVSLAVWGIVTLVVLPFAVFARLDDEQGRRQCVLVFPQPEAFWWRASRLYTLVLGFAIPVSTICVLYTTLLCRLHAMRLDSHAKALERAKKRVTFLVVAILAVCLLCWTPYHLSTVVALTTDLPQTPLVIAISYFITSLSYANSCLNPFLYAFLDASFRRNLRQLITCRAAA
TAAR1 agonist: human TAAR1 agonism; 360,000 compounds, 0.99% hits; activation, % at 3 µM; Q96RJ0; AID 624467; CHO RD-HGA16 TAAR1, Fluo-8 calcium fluorescence; vehicle wells 0%, saturating PEA agonist 100%;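 active = activation above the mean activation of all test compounds in the run plus 3 SD, cut at about 38% in these data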
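System: CHO-derived RD-HGA16 cells with stable Gα16 and human TAAR1. Times: 17-24 h plating, Fluo-8 75 min 37 °C, 30 min RT. Measured by: calcium-sensitive Fluo-8 signal, excitation 470-495, emission 515-575 nm. Read-out basis: % activation relative to PEA EC100 response. Control set: DMSO and PEA EC100. Repeats: no replicates (n 1).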
OX1R antag-1: OX1R (human) antagonism; O43613; OX1R-expressing cells, FRET antagonist read-out; inhibition, % at 6.6 µM; 330,000 compounds, 1.8% hits; AID 485270; in the data active = inhibition mostly above about 38%, no sharp cut-off; inactive = mostly below about 40%;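 note: 0% = agonist challenge alone and 100% = reference antagonist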
Target sequence (O43613 whole entry, looked up): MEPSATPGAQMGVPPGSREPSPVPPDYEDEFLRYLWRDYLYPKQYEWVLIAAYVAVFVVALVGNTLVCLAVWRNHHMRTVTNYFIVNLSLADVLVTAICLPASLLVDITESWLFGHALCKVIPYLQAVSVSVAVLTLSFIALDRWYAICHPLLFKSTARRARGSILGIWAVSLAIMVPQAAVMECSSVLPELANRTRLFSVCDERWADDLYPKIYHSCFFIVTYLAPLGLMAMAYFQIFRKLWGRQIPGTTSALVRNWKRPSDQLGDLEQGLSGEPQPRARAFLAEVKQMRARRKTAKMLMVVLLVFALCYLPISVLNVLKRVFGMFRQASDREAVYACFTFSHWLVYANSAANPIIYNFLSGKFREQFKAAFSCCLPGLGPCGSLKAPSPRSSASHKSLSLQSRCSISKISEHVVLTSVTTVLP
CHO parental Ca: counter-screen for OX1R antagonists: effect in parental CHO cells | parental CHO-K1, ATP-induced calcium, Fluo-8 fluorescence | inhibition, % at 5.6 µM | 330,000 compounds, 0.63% hits;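 active = inhibition above that plate's mean sample inhibition plus 3 SD, cut at about 26% in these data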;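 note: 0% = ATP-challenged DMSO wells and 100% = DMSO wells without ATP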
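Assay system: parental CHO cells; Read-out basis: percent inhibition of ATP-evoked calcium rise, normalized to controls; Benchmarks: ATP and no-ATP DMSO wells; Compound dosing: single nominal dose of 5.6 µM per compound; Signal: Fluo-8 calcium dye fluorescence; Also added: ATP as calcium-mobilizing challenge; Repeats: singlicate.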
OX1R antag-2: antagonists of human orexin 1 receptor; CHO/OX1R cells, Fluo-8 calcium fluorescence, orexin A; inhibition, % at 5 µM; 330,000 compounds, 0.43% hits;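 active = inhibition above its plate's threshold, mean inhibition of all tested compounds on the plate plus 3 SD, cut at about 37% in these data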;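 note: 0% = orexin A challenge wells and 100% = SB-334867-A antagonist wells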
GPR7 antag cf: confirmation of human GPR7 antagonists. 2,400 compounds, 52% hits. inhibition, % at 4.4 µM. GPR7-expressing cells, calcium fluorescence antagonist mode. shares compounds with GPR7 antag; in the data active = inhibition above about 24%;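 note: stimulated with the GPR7 agonist NPW; 0% = agonist plus vehicle and 100% = vehicle alone without agonist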
MCHR1 antagonist: antagonizes human MCHR1, a GPR7 antagonist counter-screen | shares compounds with GPR7 antag | 2,400 compounds, 62% hits | MCHR1-expressing cells, fluorescence antagonist assay | inhibition, % at 4.4 µM; in the data active = inhibition above about 22%;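 note: 0% = vehicle with agonist and 100% = vehicle without agonist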
An asterisk follows results filed as active.

Results for CN(C)S(=O)(=O)Oc1ccsc1C(=O)Nc1ccc(Cl)c(Cl)c1 ?
TAAR1 antag: 23.3; GPR7 antag: 27.8*; TAAR1 agonist: 16.1; OX1R antag-1: 7.3; CHO parental Ca: -18.8; OX1R antag-2: -8.8; GPR7 antag cf: 21.4; MCHR1 antagonist: 58.1*

What do the screens show for `CCC(C)[C@H]1CNC(=O)C(=O)N1CC1CCCCC1` (some centres undefined)?
TAAR1 antag: -14.0; TAAR1 agonist: 2.3

How did CC(C)CC(=O)N1CCN(c2ccc([N+](=O)[O-])c(NCc3ccccc3)c2)CC1 do in these assays?
TAAR1 antag: 4.6; GPR7 antag: 36.4*; TAAR1 agonist: 6.4; OX1R antag-1: 16.4; CHO parental Ca: -31.5; OX1R antag-2: -25.4; GPR7 antag cf: 25.6*; MCHR1 antagonist: 45.0*

Results for CCCC(=O)N(CCN(Cc1ccccc1)C(=O)CCC)Cc1ccccc1 ?
TAAR1 antag: 11.6; GPR7 antag: 31.2*; TAAR1 agonist: 5.4; OX1R antag-1: 36.1; CHO parental Ca: -20.4; OX1R antag-2: -19.1; GPR7 antag cf: 43.1*; MCHR1 antagonist: 30.6*

Results for Cc1ccc(NS(=O)(=O)c2cc(C(=O)NCCSc3ccc(C)cc3)ccc2C)cc1 ?
TAAR1 antag: 15.3; GPR7 antag: -10.1; TAAR1 agonist: 7.1; OX1R antag-1: 12.3; CHO parental Ca: 2.4; OX1R antag-2: -16.5

What do the screens show for `CC(NCc1ccc(-c2ccccc2)cc1)C(O)c1ccccc1` (centres undefined)?
TAAR1 antag: 31.2; GPR7 antag: 30.9*; TAAR1 agonist: 26.9; OX1R antag-1: 10.0; CHO parental Ca: 4.7; OX1R antag-2: -3.9; GPR7 antag cf: 25.0*; MCHR1 antagonist: 51.1*

What do the screens show for `Cn1cc(Br)c(C(=O)NNC(=O)c2cccc(Br)c2)n1`?
TAAR1 antag: 0.8; GPR7 antag: 0.8; TAAR1 agonist: 4.1; OX1R antag-1: 10.7; CHO parental Ca: 2.7; OX1R antag-2: -2.9

Results for COC(=O)C1=C(C)N(Cc2ccccc2C(F)(F)F)C(=NCc2ccccc2C(F)(F)F)NC1c1cccc(F)c1 (centres undefined) ?
TAAR1 antag: 5.8; TAAR1 agonist: -1.3

What do the screens show for `O=C(O)COc1c(-c2ccco2)oc2ccccc2c1=O`?
TAAR1 antag: 2.9; GPR7 antag: -10.6; TAAR1 agonist: 0.2; OX1R antag-1: 13.8; CHO parental Ca: -9.4; OX1R antag-2: -3.3

Results for CC1(C)CC(=O)C(C=NCCCO)=C(O)C1 ?
TAAR1 antag: -1.7; GPR7 antag: 27.0*; TAAR1 agonist: 5.7; OX1R antag-1: 10.3; CHO parental Ca: 5.8; OX1R antag-2: 0.0; GPR7 antag cf: 8.0; MCHR1 antagonist: -3.2

Results for CCCOc1ccc(N2C(=O)CC(N3CCN(c4nc5ccccc5s4)CC3)C2=O)cc1 (centres undefined) ?
TAAR1 antag: 0.6; GPR7 antag: 41.8*; TAAR1 agonist: 5.9; OX1R antag-1: 15.5; CHO parental Ca: -32.2; OX1R antag-2: -23.9; GPR7 antag cf: -2.8; MCHR1 antagonist: 33.5*

Results for CNC[C@@H](Cc1ccccc1)NC[C@@H](CC1CCCCC1)NCCCc1ccccc1 ?
TAAR1 antag: 33.2; GPR7 antag: 64.7*; TAAR1 agonist: 35.2; OX1R antag-1: 13.5; CHO parental Ca: 8.2; OX1R antag-2: -6.3; GPR7 antag cf: 81.8*; MCHR1 antagonist: 93.0*

What do the screens show for `Cc1nnc(SCCC(=O)Nc2ccc(F)cc2)s1`?
TAAR1 antag: 8.8; GPR7 antag: -1.8; TAAR1 agonist: 5.0; OX1R antag-1: 21.2; CHO parental Ca: -4.8; OX1R antag-2: -0.1

How did O=C(c1cnccn1)N(Cc1cccs1)C1(C(=O)NC2CCCC2)CCCCC1 do in these assays?
TAAR1 antag: -1.6; GPR7 antag: 26.3*; TAAR1 agonist: 1.0; OX1R antag-1: 16.6; CHO parental Ca: -7.2; OX1R antag-2: -14.9; GPR7 antag cf: 37.2*; MCHR1 antagonist: 21.2

Results for S=C(NCc1ccc(Cl)cc1)NC1CCN(Cc2ccccc2)CC1 ?
TAAR1 antag: 6.7; GPR7 antag: 25.5*; TAAR1 agonist: 51.0*; OX1R antag-1: 14.3; CHO parental Ca: 8.4; OX1R antag-2: 4.3; GPR7 antag cf: 40.3*; MCHR1 antagonist: 63.8*

Results for Cc1ccc(NC(=S)NCc2ccc(Cl)cc2)c(C)c1 ?
TAAR1 antag: -6.7; GPR7 antag: 30.9*; TAAR1 agonist: -0.2; OX1R antag-1: 3.8; CHO parental Ca: -1.0; OX1R antag-2: -29.0; GPR7 antag cf: 24.2*; MCHR1 antagonist: 9.9

Results for Cc1cccc(/C(N)=N/OC(=O)CCCc2ccccc2)c1 ?
TAAR1 antag: -15.4; GPR7 antag: -15.1; TAAR1 agonist: 1.0; OX1R antag-1: 4.4; CHO parental Ca: -4.4; OX1R antag-2: -9.5

How did O=C(Nc1cc(Cl)ccc1N1CCOCC1)c1cccnc1Cl do in these assays?
TAAR1 antag: -4.2; GPR7 antag: -0.1; TAAR1 agonist: 8.5; OX1R antag-1: 0.9; CHO parental Ca: -16.1; OX1R antag-2: -25.3

How did CNC[C@@H](CC1CCCCC1)NC[C@H](CC(C)C)NCCc1cccc(C(F)(F)F)c1 do in these assays?
TAAR1 antag: 26.8; GPR7 antag: 56.3*; TAAR1 agonist: 30.6; OX1R antag-1: 14.8; CHO parental Ca: 19.9; OX1R antag-2: 5.5; GPR7 antag cf: 72.5*; MCHR1 antagonist: 88.0*

How did COCCNC(=S)N1CCN(c2nc(-c3ccc(F)cc3)cs2)CC1 do in these assays?
TAAR1 antag: 24.8; GPR7 antag: 5.8; TAAR1 agonist: 4.7; OX1R antag-1: -0.8; CHO parental Ca: -1.4; OX1R antag-2: -10.3

How did O=C(Nc1ccc(-n2ccc(C(F)(F)F)n2)cc1)Nc1cccc(Cl)c1 do in these assays?
TAAR1 antag: 34.4; GPR7 antag: 21.1*; TAAR1 agonist: 13.2; OX1R antag-1: 30.6; CHO parental Ca: 22.3; OX1R antag-2: 57.0*; GPR7 antag cf: 41.6*; MCHR1 antagonist: 71.4*

How did COC(=O)C1=C(C)Nc2nc(SCc3ccccc3)[nH]c(=O)c2C1c1cccs1 (centres undefined) do in these assays?
TAAR1 antag: -6.5; GPR7 antag: 33.4*; TAAR1 agonist: 1.3; OX1R antag-1: 33.5; CHO parental Ca: 5.2; OX1R antag-2: 19.8; GPR7 antag cf: 17.2; MCHR1 antagonist: 34.0*

What do the screens show for `Cc1cc([N+](=O)[O-])cc(C)c1OCC(=O)N/N=C/c1ccc(OC(=O)c2ccccc2)cc1`?
TAAR1 antag: -41.9; TAAR1 agonist: -1.3; OX1R antag-1: 11.0; CHO parental Ca: -1.6; OX1R antag-2: 2.3; MCHR1 antagonist: 9.3
